Measured values reported in article PMC8103808 (Journal of medicinal chemistry, 2020).
Entries after “also recorded” stand apart in the source; their conditions may differ.

How the values were obtained:
PDIA1 [1] = biological target: T1, PDIA1 (Homo sapiens, UniProt P07237); assay: Glutathione competition in PDI reductase assay; type: biochemical; conditions: 5 mM GSH
U−118 MG cells = assay: Colony formation assay with or without BSO pretreatment; type: cell-based, human; conditions: BSO pretreatment 24 h
Method in brief: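 U-118 MG cells grown in RPMI-1640 with 10% FBS were seeded at 600 cells/well and allowed to attach. Serial dilutions of buthionine sulfoximine were added 24 h later, with pretreatment overnight (24 h per legend), then serial dilutions of test compound. Cells were cultured 10–14 days until colonies formed, stained 1 h with crystal violet/formaldehyde/methanol, washed with water and imaged.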

PDI [2] = biological target: T2, PDI (Homo sapiens, UniProt P07237); assay: Protein mass spectrometry; type: binding; conditions: 10 μM PDI, 100 μM DTT, 100 μM compound
Method in brief: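 Recombinant human PDI (10 μM) was incubated with 100 μM test compound and 100 μM DTT for 30 min before injection for Q-TOF intact-protein mass spectrometry to detect covalent adducts.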

U−87 MG cells [3] = assay: Bromouridine nascent RNA sequencing; type: cell-based, human; conditions: 20 μM, 4 h; GSEA
U−87 MG cells [4] = assay: MTT growth inhibition assay in U-87 MG cells; type: cell-based; conditions: Homo sapiens, read-out: MTT (% inhibition at 30 μM)
Method in brief: (§1)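 Cells were grown at 37 °C, 5% CO₂ in 10% FBS medium: DMEM for U-87 MG, RPMI-1640 for A-172. Duplicate wells of 3000–5000 cells were attached overnight, then exposed to 30 μM test compound for 72 h. MTT (3 mg/mL) was added for 4 h at 37 °C and formazan dissolved in DMSO before reading A570. Inhibition (%) = [1−(At−Ab)/(Ac−Ab)]×100.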

A-172 cells = assay: MTT growth inhibition assay in A-172 cells; type: cell-based; conditions: Homo sapiens, A 172, read-out: MTT (% inhibition at 30 μM)
Method in brief: as §1

PDI [5] = biological target: T2, PDI; assay: Gel-based competition with fluorescent probe PACMA57; type: binding; conditions: 100 μM compound
PDIA1 [6] = biological target: T1, PDIA1; assay: PDI reductase assay; type: biochemical
PDI [7] = biological target: T2, PDI; assay: kinact/KI determination in PDI reductase assay with reduced PDI; type: biochemical
PDIA3 [8] = biological target: T3, PDIA3 (Homo sapiens, UniProt P30101); assay: PDI reductase assay with PDIA3; type: biochemical
T3 sequence (P30101 25-505): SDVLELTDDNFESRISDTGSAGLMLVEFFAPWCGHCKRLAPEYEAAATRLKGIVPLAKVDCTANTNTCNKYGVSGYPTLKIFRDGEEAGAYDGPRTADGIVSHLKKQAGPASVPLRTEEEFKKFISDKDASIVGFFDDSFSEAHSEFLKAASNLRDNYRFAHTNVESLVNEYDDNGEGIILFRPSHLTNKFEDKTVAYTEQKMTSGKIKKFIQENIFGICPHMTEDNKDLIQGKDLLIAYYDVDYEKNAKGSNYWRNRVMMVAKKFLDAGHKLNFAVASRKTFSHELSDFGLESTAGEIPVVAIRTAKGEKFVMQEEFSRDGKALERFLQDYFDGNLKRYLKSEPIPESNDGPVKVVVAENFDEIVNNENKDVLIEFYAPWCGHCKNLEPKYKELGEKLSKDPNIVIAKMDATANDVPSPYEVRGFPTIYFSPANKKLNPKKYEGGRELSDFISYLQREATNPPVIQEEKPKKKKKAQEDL

PDIA2 [9] = biological target: T4, PDIA2 (Homo sapiens, UniProt Q13087); assay: PDI reductase assay with PDIA2; type: biochemical
T4 sequence (Q13087 22-525): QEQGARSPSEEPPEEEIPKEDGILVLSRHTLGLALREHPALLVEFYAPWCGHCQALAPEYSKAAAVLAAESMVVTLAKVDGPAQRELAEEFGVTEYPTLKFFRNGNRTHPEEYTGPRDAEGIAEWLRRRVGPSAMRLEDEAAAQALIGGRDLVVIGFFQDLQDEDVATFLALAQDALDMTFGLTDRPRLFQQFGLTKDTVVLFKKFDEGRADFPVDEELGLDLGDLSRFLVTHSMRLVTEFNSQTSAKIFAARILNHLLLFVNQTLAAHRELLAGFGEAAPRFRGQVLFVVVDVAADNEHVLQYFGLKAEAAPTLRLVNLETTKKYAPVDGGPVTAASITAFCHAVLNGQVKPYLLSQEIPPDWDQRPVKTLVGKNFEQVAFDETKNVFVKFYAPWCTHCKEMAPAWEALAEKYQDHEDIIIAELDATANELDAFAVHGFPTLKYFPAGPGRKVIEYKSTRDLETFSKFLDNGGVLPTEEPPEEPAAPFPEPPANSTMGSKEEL

PDI [10] = biological target: T2, PDI; assay: Thermal shift assay; type: binding; conditions: oxidized PDI; 100 μM compound
PDI H256A mutant = PDI H256A mutant (Homo sapiens, UniProt P07237, H256A); assay: PDI reductase assay with H256A mutant; type: biochemical; conditions: Histidine 256 in b′ domain mutated to alanine
Method in brief: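 H256A PDI was made by site-directed mutagenesis, expressed in BL21(DE3) and purified like wild type. Enzyme (0.4 μM or 50 nM) was preincubated with test compound for 1 h at 37 °C in 100 mM sodium phosphate, 2 mM EDTA, 8 μM DTT, pH 7.0. DTT (500 μM; 125 μM for 50 nM enzyme) and 130 μM bovine insulin were added, and reduction proceeded at room temperature. Insulin B-chain aggregation was read at 620 nm, and activity calculated from ΔOD over 60 min (180 min for 50 nM).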

PDI b′ domain = PDI b′ domain (Homo sapiens, UniProt P07237); assay: ANS spectral scan; type: binding; conditions: 5 μM PDI, 100 μM compound
Method in brief: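 Recombinant N-terminally His-tagged human PDI, expressed in E. coli BL21(DE3) and Ni-NTA purified, at 5 μM with 100 μM test compound or matching DMSO in TBS for 1 h at 37 °C. ANS then added and incubated 20 min at 25 °C in the dark. Fluorescence spectrum recorded at Ex 370 nm, Em 400–700 nm.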

PDI [11] = biological target: T2, PDI; assay: Reversibility; type: biochemical; conditions: for PDI activity recovery after 100-fold dilution: 50 μM compound with 40 μM PDI, 3 h at room temperature; for PDI activity recovery after dilution: compound concentrations 10 times that of the protein
serum albumin = serum albumin (Bos taurus, UniProt P02769); assay: Gel-based binding in cell-free medium with fetal bovine serum; conditions: cell-free medium supplemented with fetal bovine serum
Method in brief: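 Cell-free DMEM, with 10% FBS added, was incubated overnight at 37 °C with 20 μM BODIPY-labelled test compound. Binding to serum albumin was assessed by in-gel imaging of the labelled protein.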

PDIA3 [12] = biological target: T3, PDIA3; assay: Gel-based binding assay with recombinant PDIA3; conditions: recombinant protein
Method in brief: (§2)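 Each protein at 3.5 µM in CelLytic M buffer was incubated with BODIPY-labelled test compound overnight at room temperature. PDIA1 and PDIA2 are recombinant human; PDIA1 is His-tagged and expressed in E. coli BL21(DE3). Samples were boiled in Laemmli or non-reducing sample buffer, resolved on 10% polyacrylamide gels, and imaged immediately for labelled protein.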

PDIA2 [13] = biological target: T4, PDIA2; assay: Gel-based binding assay with recombinant PDIA2; conditions: recombinant protein
Method in brief: as §2

PDIA1 [14] = biological target: T1, PDIA1; assay: Gel-based binding assay with recombinant PDIA1; conditions: recombinant protein
Method in brief: as §2

BSA = BSA (Bos taurus, UniProt P02769); assay: Gel-based binding assay with BSA; set-up: species or system bovine
Method in brief: as §2

T2 sequence (P07237 18-508): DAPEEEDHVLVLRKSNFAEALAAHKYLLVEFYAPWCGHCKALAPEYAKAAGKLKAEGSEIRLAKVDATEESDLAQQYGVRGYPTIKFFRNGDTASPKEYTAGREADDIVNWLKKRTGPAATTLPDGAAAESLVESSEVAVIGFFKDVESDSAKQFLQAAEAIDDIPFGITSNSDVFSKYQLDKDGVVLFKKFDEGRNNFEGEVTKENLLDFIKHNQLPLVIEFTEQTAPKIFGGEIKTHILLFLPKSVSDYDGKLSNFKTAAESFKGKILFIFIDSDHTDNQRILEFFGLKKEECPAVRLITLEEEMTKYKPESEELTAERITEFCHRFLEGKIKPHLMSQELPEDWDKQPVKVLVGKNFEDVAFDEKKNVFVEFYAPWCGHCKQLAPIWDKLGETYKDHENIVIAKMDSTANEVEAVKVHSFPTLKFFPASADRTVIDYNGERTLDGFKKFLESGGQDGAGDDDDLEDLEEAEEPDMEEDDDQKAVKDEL
T1 sequence (P07237 18-508): as above
serum albumin, sequence (P02769 25-607): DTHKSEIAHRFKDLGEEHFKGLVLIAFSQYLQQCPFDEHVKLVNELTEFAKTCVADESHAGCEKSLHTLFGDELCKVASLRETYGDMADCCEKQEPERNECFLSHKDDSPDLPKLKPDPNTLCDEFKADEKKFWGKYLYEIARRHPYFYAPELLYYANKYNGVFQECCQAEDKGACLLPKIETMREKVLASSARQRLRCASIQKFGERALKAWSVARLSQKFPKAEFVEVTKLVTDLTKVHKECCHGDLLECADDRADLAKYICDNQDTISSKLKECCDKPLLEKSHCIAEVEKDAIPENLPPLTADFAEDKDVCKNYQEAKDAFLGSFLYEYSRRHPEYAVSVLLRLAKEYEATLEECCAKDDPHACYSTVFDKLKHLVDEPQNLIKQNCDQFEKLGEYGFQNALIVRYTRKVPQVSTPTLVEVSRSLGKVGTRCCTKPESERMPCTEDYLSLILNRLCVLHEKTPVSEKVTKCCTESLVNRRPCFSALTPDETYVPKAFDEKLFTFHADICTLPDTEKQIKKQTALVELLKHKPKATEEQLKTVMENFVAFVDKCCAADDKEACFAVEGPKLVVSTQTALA
PDI H256A mutant, sequence (P07237 18-508 H256A): as the sequence (P07237 18-508) above, with H239A counted along it
PDI b′ domain, sequence (P07237 18-508): as the sequence (P07237 18-508) above
BSA, sequence (P02769 25-607): as the sequence (P02769 25-607) above

Oc1c(C(c2ccc(F)cc2)N2CCN(C(c3ccc(F)cc3)c3ccc4cncnc4c3O)CC2)ccc2cncnc12 (stereo not shown) [5d dimer]
PDI inhibition in the presence of competing glutathione (PDIA1 [1]): less sensitive to glutathione competition than the monomer | potency in colony formation assay, dependence on BSO (U−118 MG cells): more potent and its potency was not dependent on BSO addition | covalent binding to PDI by mass spectrometry (PDI [2]): bound to PDI

Oc1c(C(c2ccc(F)cc2)N2CCNCC2)ccc2cncnc12 (stereo not shown) [5d, 7-((4-Fluorophenyl)(piperazin-1-yl)methyl)quinazolin-8-ol]
PDI inhibition in the presence of competing glutathione (PDIA1 [1]): maintained potency | potency in colony formation assay, dependence on BSO (U−118 MG cells): more sensitive to BSO addition | covalent binding to PDI by mass spectrometry (PDI [2]): bound to PDI

Oc1c(C(c2ccncc2)N2CCCCC2)ccc2ccoc12 (stereo not shown) [5p, 6-(Piperidin-1-yl(pyridin-4-yl)methyl)benzofuran-7-ol]
effect on transcription (gene set enrichment) (U−87 MG cells [3]): upregulates transcription of genes involved in the unfolded protein response | inhibition at 30 µM (U−87 MG cells [4]): 1%

Oc1cc2c(cc1C(c1ccccc1)N1CCCCC1)OCO2 (stereo not shown) [6b, 6-(phenyl(piperidin-1-yl)methyl)benzo[d][1,3]dioxol-5-ol]
inhibition at 30 µM (A-172 cells): 17%

Oc1cc2c(cc1C(c1ccc(F)cc1)N1CCCCC1)CCC2 (stereo not shown) [6f, 6-((4-Fluorophenyl)(piperidin-1-yl)methyl)-2,3-dihydro-1H-inden-5-ol]
competition with PACMA57 for binding to PDI (PDI [5]): did not compete with PACMA57 | PDI inhibition in the PDI reductase assay (in words) (PDIA1 [6]): completely lost activity | covalent binding to PDI by mass spectrometry (PDI [2]): did not demonstrate covalent binding to PDI | inhibition at 30 µM (U−87 MG cells [4]): 13%

COc1ccc(C(c2cc3c(cc2O)OCO3)N2CCOCC2)cc1OC (stereo not shown) [AS15]
kinact/KI (PDI [7]): 2600 M⁻¹ s⁻¹ | inhibition of PDIA3 activity (PDIA3 [8]): could also inhibit PDIA3 activity | inhibition of PDIA2 activity (PDIA2 [9]): inhibited activity of PDIA2 | stabilization of PDI to thermal degradation (PDI [10]): did not stabilize PDI to thermal degradation | activity against H256A mutant PDI (PDI H256A mutant): retained their activity | competition with ANS fluorescence (PDI b′ domain): did not lower the fluorescence of ANS | PDI activity recovery after 100-fold dilution (PDI [11]): did not maintain the characteristics of the high concentration of inhibitor after dilution | PDI activity recovery after dilution (PDI [11]): behave like the expected irreversible inhibitor

Oc1c(C(Nc2ccccn2)c2ccc(Cl)cc2)ccc2cccnc12 (stereo not shown) [CD343]
inhibition of PDIA2 activity (PDIA2 [9]): inhibited activity of PDIA2 | stabilization of PDI to thermal degradation (PDI [10]): did not stabilize PDI to thermal degradation | activity against H256A mutant PDI (PDI H256A mutant): retained their activity | competition with ANS fluorescence (PDI b′ domain): did not lower the fluorescence of ANS | PDI activity recovery after 100-fold dilution (PDI [11]): did not maintain the characteristics of the high concentration of inhibitor after dilution | PDI activity recovery after dilution (PDI [11]): too active at this ratio

CC1=CC(C)=[N+]2C1=C(c1ccc(NC(=O)c3ccc(C(c4cc5c(cc4O)OCO5)N4CCCCC4)cc3)cc1)c1c(C)cc(C)n1[B-]2(F)F (stereo not shown) [compound 15, N-(4-(5,5-Difluoro-1,3,7,9-tetramethyl-5H-4λ^4,5λ^4-dipyrrolo[1,2-c:2’,1’-f][1,3,2]diazaborinin-10-yl)phenyl)-4-((6-hydroxybenzo[d][1,3]dioxol-5-yl)(piperidin-1-yl)methyl)benzamide]
PDI inhibition in the PDI reductase assay (in words) (PDIA1 [6]): did not inhibit PDI activity | binding to serum albumin (serum albumin): bound to serum albumin

CC1=CC(C)=[N+]2C1=C(c1ccc(C(=O)NCCNC(=O)c3ccc(C(c4cc5c(cc4O)OCO5)N4CCCCC4)cc3)cc1)c1c(C)cc(C)n1[B-]2(F)F (stereo not shown) [compound 16]
binding to PDIA3 (PDIA3 [12]): bound | binding to PDIA2 (PDIA2 [13]): bound | binding to PDIA1 (PDIA1 [14]): covalently binds; also recorded: bound | binding to serum albumin (serum albumin): bound to serum albumin | binding to BSA (BSA): bound
